Measurements: ChEMBL document CHEMBL4334468, “Exploring Mitochondria-Mediated Intrinsic Apoptosis by New Phytochemical Entities: An Explicit Observation of Cytochrome c Dynamics on Lung and Melanoma Cancer Cells” (J Med Chem, 2019)
Active and inactive are the calls of the source. The calls are words filed in the database; no cut-off is given here.

Assays:
A-375 [1] = assay: Cytotoxicity in human A375 cells assessed as reduction in cell viability incubated for 24 hrs by MTT assay; type: functional, cell-based; settings: Homo sapiens, A-375, 24 h; read-out: IC50
Procedure, shortened: (§1)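 MTT viability assay on A375 melanoma, A549 lung adenocarcinoma and WI-38 normal lung fibroblast cells after 24 and 48 h treatment. IC50 values are in µM, expressed as mean ± SD.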

A-375 [2] = assay: Cytotoxicity in human A375 cells assessed as reduction in cell viability incubated for 48 hrs by MTT assay; type: functional, cell-based; settings: Homo sapiens, A-375, 48 h; read-out: IC50; procedure, shortened: as §1
A549 [3] = assay: Cytotoxicity in human A549 cells assessed as reduction in cell viability at 0.001 to 100 uM incubated for 24 to 48 hrs by LDH assay; type: functional, cell-based
Procedure, shortened: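 LDH released into the culture medium after plasma membrane damage was quantified and expressed as percentage cytotoxicity.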

[4] = Antioxidant activity at 1 to 1000 ug/ml incubated for 90 mins by FRAP assay; type: functional
A549 [5] = assay: Induction of intracellular ROS generation in human A549 cells by DCFDA dye based fluorescence assay relative to control; type: functional, cell-based
Procedure, shortened: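 Intracellular ROS in A549 cells was measured with the DCFDA probe over 1-100 µM, with paclitaxel as positive control. Readout is fold change in fluorescence intensity relative to untreated control.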

A549 [6] = assay: Induction of morphological changes in human A549 cells assessed as change in shape of cells from spindle to spherical at 1 uM by atomic force microscopy; type: functional, cell-based
A549 [7] = assay: Induction of apoptosis in human A549 cells at 1 uM by APOP assay; type: functional, cell-based
Procedure, shortened: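 APOPercentage dye uptake in treated A549 cells, which stain purple-red in early apoptosis when phosphatidylserine is translocated. Accumulated dye was then quantified against unstained untreated controls.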

A-375 [8] = assay: Induction of apoptosis in human A375 cells assessed as induction of nuclear changes with DNA fragmentation at 1 uM by Hoechst 33342 nuclear staining based assay; type: functional, cell-based
Procedure, shortened: (§2)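 Hoechst 33342 nuclear staining of treated A549 or A375 cells. Nuclear condensation and fragmentation were examined by fluorescence microscopy against untreated control.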

A549 [9] = assay: Induction of apoptosis in human A549 cells assessed as induction of nuclear changes with DNA fragmentation at 1 uM by Hoechst 33342 nuclear staining based assay; type: functional, cell-based; procedure, shortened: as §2
A549 [10] = assay: Induction of apoptosis in human A549 cells assessed as early apoptotic cells level at 1 uM incubated for 24 hrs by FITC-Annexin V staining based assay (reference value: 0.01%); type: functional
A549 [11] = assay: Induction of apoptosis in human A549 cells assessed as late apoptotic cells level at 1 uM incubated for 24 hrs by FITC-Annexin V staining based assay (reference value: 0.02%); type: functional
A-375 [12] = assay: Induction of apoptosis in human A375 cells at 1 uM incubated for 24 hrs by FITC-Annexin V staining based assay (reference value: 0.03 +/- 0.9%); type: functional
A-375 [13] = assay: Antimetastatic activity in human A375 cells assessed as reduction in cell invasion at 10 nM by crystal violet staining based transwell chamber assay; type: functional
Procedure, shortened: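 Invasion was measured in a transwell chamber, with cells moving across Matrigel toward the lower chamber. Invaded cells were imaged and quantified against untreated control.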

A549 [14] = assay: Antimetastatic activity in human A549 cells assessed as reduction in cell migration at 10 nM by crystal violet staining based transwell chamber assay; type: functional
Procedure, shortened: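 Transwell chamber migration assay. Cells migrating to the lower side were imaged and quantified against untreated control.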

A549 [15] = assay: Antimetastatic activity in human A549 cells assessed as inhibition of cell migration rate at 1 nM incubated up to 24 hrs by scratch wound healing assay; type: functional, cell-based
Procedure, shortened: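 Scratch wound healing assay. The cell-free zone was followed over time up to 24 h, with untreated control wells as reference. Closure was quantified as migration rate.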

A549 [16] = assay: Induction of cell cycle arrest in human A549 cells assessed as accumulation at G0/G1 phase at 10 nM by propodium iodide staining based flow cytometric analysis (reference value: 68%); type: functional
Procedure, shortened: (§3)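 DNA was stained with propidium iodide and analysed by flow cytometry. Histograms give the fraction of cells in G0/G1, S and G2/M phases.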

A549 [17] = assay: Induction of cell cycle arrest in human A549 cells assessed as accumulation at S phase at 10 nM by propodium iodide staining based flow cytometric analysis (reference value: 25%); type: functional; procedure, shortened: as §3
A-375 [18] = assay: Induction of cell cycle arrest in human A375 cells assessed as accumulation at G0/G1 phase at 10 nM by propodium iodide staining based flow cytometric analysis; type: functional; procedure, shortened: as §3
A-375 [19] = assay: Induction of cell cycle arrest in human A375 cells assessed as accumulation at S phase at 10 nM by propodium iodide staining based flow cytometric analysis; type: functional; procedure, shortened: as §3
A549 [20] = assay: Inhibition of mitochondrial membrane potential in human A549 cells at 1 uM by TMRE staining based assay; type: functional, cell-based
A-375 [21] = assay: Inhibition of mitochondrial membrane potential in human A375 cells at 1 uM by TMRE staining based assay; type: functional, cell-based
A549 [22] = assay: Induction of apoptosis in human A549 cells assessed as increase in caspase-3 levels at 1 uM incubated for 12 hrs by spectrofluorometry; type: functional, cell-based
A549 [23] = assay: Induction of apoptosis in human A549 cells assessed as increase in caspase-9 levels at 1 uM incubated for 12 hrs by spectrofluorometry; type: functional, cell-based
A-375 [24] = assay: Induction of apoptosis in human A375 cells assessed as increase in caspase-3 levels at 1 uM incubated for 12 hrs by spectrofluorometry; type: functional, cell-based
A-375 [25] = assay: Induction of apoptosis in human A375 cells assessed as increase in caspase-9 levels at 1 uM incubated for 12 hrs by spectrofluorometry; type: functional, cell-based
A549 [26] = assay: Induction of apoptosis in human A549 cells assessed as increase in caspase-8 levels at 1 uM incubated for 12 hrs by spectrofluorometry; type: functional, cell-based
A-375 [27] = assay: Induction of apoptosis in human A375 cells assessed as increase in caspase-2 levels at 1 uM incubated for 12 hrs by spectrofluorometry; type: functional, cell-based
A549 [28] = assay: Induction of apoptosis in human A549 cells assessed as increase in caspase-2 levels at 1 uM incubated for 12 hrs by spectrofluorometry; type: functional, cell-based
A549 [29] = assay: Induction of DNA damage in human A549 cells after 4 hrs by Raman spectral imaging analysis; type: functional, cell-based
A549 [30] = assay: Induction of apoptosis in human A549 cells assessed as cytochrome-c release after 3 to 4 hrs by Raman spectral imaging analysis; type: functional, cell-based
A-375 [31] = assay: Induction of DNA damage in human A375 cells by SERS spectral analysis; type: functional, cell-based
A-375 [32] = assay: Induction of DNA fragmentation in human A375 cells after 4 hrs by agarose gel electrophoresis; type: functional, cell-based
A-375 [33] = assay: Induction of DNA fragmentation in human A375 cells after 3 hrs by chemometec-DNA fragmentation assay relative to control; type: functional, cell-based
A549 [34] = assay: Induction of GSH depletion in human A549 cells by fluorimetry; type: functional, cell-based
A549 [35] = assay: Induction of apoptosis related protein expression in human A549 cells assessed as increase in CD40L expression at 20 uM incubated for 12 hrs by apoptosis antibody array; type: functional, cell-based
A549 [36] = assay: Induction of apoptosis related protein expression in human A549 cells assessed as increase in HSP60 expression at 20 uM incubated for 12 hrs by apoptosis antibody array; type: functional, cell-based
A549 [37] = assay: Induction of apoptosis related protein expression in human A549 cells assessed as increase in p21 expression at 20 uM incubated for 12 hrs by apoptosis antibody array; type: functional, cell-based

Question: Which results are given for COc1cc(C2Oc3cc(-c4cc(=O)c5c(O)cc(O)cc5o4)ccc3OC2/C=C2\C(=O)ON=C2c2ccc(Cl)cc2)ccc1O (configuration not stated)?
Answer: IC50 (A-375 [1]): 1.2 µM; IC50 (A-375 [2]): 0.94 µM; Activity (A549 [3]): Active; Activity [4]: inactive; Activity (A549 [5]): Dose-dependent effect; Activity (A549 [6]): Active; Activity (A549 [7]): Active; Activity (A-375 [8]): Active; Activity (A549 [9]): Active; Activity (A549 [10]): 9%; Activity (A549 [11]): 38%; Activity (A-375 [12]): 39%; Activity (A-375 [13]): Active; Activity (A549 [14]): Active; Activity (A549 [15]): Active; Activity (A549 [16]): 31%; Activity (A549 [17]): 40%; Activity (A-375 [18]): Active; Activity (A-375 [19]): Active; inhibition (A549 [20]): Active; inhibition (A-375 [21]): Active; Activity (A549 [22]): Active; Activity (A549 [23]): Active; Activity (A-375 [24]): Active; Activity (A-375 [25]): Active; Activity (A549 [26]): inactive; Activity (A-375 [27]): Active; Activity (A549 [28]): Active; Activity (A549 [29]): Active; Activity (A549 [30]): Active; Activity (A-375 [31]): Active; Activity (A-375 [32]): Active; Activity (A-375 [33]): Active; Activity (A549 [34]): Active; Activity (A549 [35]): Active; Activity (A549 [36]): Active; Activity (A549 [37]): Active
